Data taken from ChEMBL document CHEMBL1156395, “Cytotoxic polyacetylenic alcohols from the marine sponge Petrosia species” (2001).
In brackets after ≈: the same amount, converted by molar mass.

How the values were obtained:
A549 = test: Cytotoxicity against human A549 cells; assay type: functional; settings: read-out: ED50 (the source's name)
XF498 = test: Cytotoxicity against human XF498 cells; assay type: functional; settings: read-out: ED50 (the source's name)
SK-OV-3 = test: Cytotoxicity against human SKOV3 cells; assay type: functional; settings: read-out: ED50 (the source's name)
Nucleic Acid [1] = test: Inhibition of SV40 DNA replication at 20 uM; assay type: nucleic-acid assay; settings: Betapolyomavirus macacae
Method in brief: (§1)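 Cell-free SV40 origin (pUC) plasmid replication in 40 mM creatine phosphate-di-Tris pH 7.7 with creatine kinase, 7 mM MgCl2, 0.5 mM DTT, 4 mM ATP, 200 µM UTP/GTP/CTP, 100 µM dATP/dGTP/dCTP, 25 µM [3H]dTTP, 0.6 µg SV40 T-Ag and replication proteins. Incubation 90 min at 37 °C; acid-insoluble radioactivity counted. Products checked with [α-32P]dATP on agarose gel.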

SK-MEL-2 = test: Cytotoxicity against human SK-MEL-2 cells; assay type: functional; settings: read-out: ED50 (the source's name)
HCT-15 = test: Cytotoxicity against human HCT15 cells; assay type: functional; settings: read-out: ED50 (the source's name)
Nucleic Acid [2] = test: Inhibition of SV40 DNA replication at 40 uM; assay type: nucleic-acid assay; settings: Betapolyomavirus macacae; method in brief: as §1

| Structure (SMILES) | EC50 (A549) | EC50 (XF498) | EC50 (SK-OV-3) | inhibition (Nucleic Acid [1]) | EC50 (SK-MEL-2) | EC50 (HCT-15) | inhibition (Nucleic Acid [2]) |
| --- | --- | --- | --- | --- | --- | --- | --- |
| C#C/C=C\CCCCCCCCCCCCCCC(O)/C=C/CCC/C=C\CCCCC#C[C@H](O)C#CCCCCCC/C=C/[C@H](O)C#C (stereo not given in full) | 4 µg/mL (≈ 5.96 µM) | 3.5 µg/mL (≈ 5.22 µM) | 1.2 µg/mL (≈ 1.79 µM) | 8% | 0.5 µg/mL (≈ 0.745 µM) | 1.4 µg/mL (≈ 2.09 µM) | 55% |
| C#CCCCCCCCCCCCCCCCCC/C=C\CCCC/C=C\CCCCC#C[C@@H](O)C#CCCCCCCCC[C@@H](O)C#C [PETROTETRAYNDIOL F] | 3.7 µg/mL (≈ 5.5 µM) | 4.3 µg/mL (≈ 6.39 µM) | 3.8 µg/mL (≈ 5.65 µM) | 16% | 1.1 µg/mL (≈ 1.63 µM) | 3.4 µg/mL (≈ 5.05 µM) | 48% |
| C#C/C=C\CCCCCCCCCCCCCCCC/C=C\CCCC/C=C\CCCCC#C[C@@H](O)C#CCCCCCC/C=C/[C@H](O)C#C | 5.2 µg/mL (≈ 7.61 µM) | 5.8 µg/mL (≈ 8.49 µM) | 5.1 µg/mL (≈ 7.47 µM) | 21% | 1.6 µg/mL (≈ 2.34 µM) | 3.9 µg/mL (≈ 5.71 µM) | 38% |
| C#C/C=C\CCCCCCCCCCCCC/C=C/C(O)CCCC/C=C\CCCCC#C[C@H](O)C#CCCCCCC/C=C/[C@H](O)C#C (stereo not given in full) | 4 µg/mL (≈ 5.96 µM) | 3.5 µg/mL (≈ 5.22 µM) | 1.2 µg/mL (≈ 1.79 µM) | 8% | 0.5 µg/mL (≈ 0.745 µM) | 1.4 µg/mL (≈ 2.09 µM) | 55% |
| C#C/C=C\CCCCCCCCCCCCCC/C=C\CCCCC(O)/C=C/CCCC#C[C@H](O)C#CCCCCCC/C=C/[C@H](O)C#C (stereo not given in full) | 10 µg/mL (≈ 14.9 µM) | 4.7 µg/mL (≈ 7 µM) | 1.8 µg/mL (≈ 2.68 µM) | 9% | 1.3 µg/mL (≈ 1.94 µM) | 4 µg/mL (≈ 5.96 µM) | 36% |
